Experimental data reported in ChEMBL document CHEMBL4011653, “Design, Synthesis, and Evaluation of Novel Prodrugs of Transition State Inhibitors of Norovirus 3CL Protease” (J Med Chem, 2017).
pEC50, pIC50: −log10 of the molar value.

How the values were obtained:
[1] = Protein binding in human serum at 25 to 100 uM after 4 hrs by LC-MS method; type: ADME, cell-free; conditions: read-out: PB (converted)
[2] = Metabolic stability of human liver microsomes assessed as amount of parent compound remaining at 25 to 100 uM after 1 hr in the presence of NADPH by LC-MS method; type: ADME, microsome; conditions: read-out: Stability
Outline: (§1)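 Compound at 25 or 100 μM was incubated with mouse or human liver microsomes plus NADPH for 1 h at 37 °C. The remaining aldehyde form was quantified by LC/MS.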

[3] = Inhibition of Norovirus 3CL protease using Edans-DFHLQ/GP-Dabcyl as substrate after 30 mins by FRET assay
Outline: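 Norovirus 3CL protease was preincubated with serial compound dilutions up to 100 μM, or DMSO, for 30 min at 37 °C. Edans-DFHLQ/GP-Dabcyl substrate was then added. Buffer was 20 mM HEPES pH 8, 200 mM NaCl, 0.4 mM EDTA, 60% glycerol and 6 mM DTT. Fluorescence (ex 360/em 460 nm) was read for 1 h, minus the no-protease background. IC50 came from variable-slope curve fits.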

[4] = Metabolic stability of mouse liver microsomes assessed as amount of parent compound remaining at 25 to 100 uM after 1 hr in the presence of NADPH by LC-MS method; type: ADME, microsome; conditions: read-out: Stability; outline: as §1
[5] = tested on: Norovirus; experiment: Antiviral activity against Norovirus infected in human HG23 cells assessed as inhibition of viral replication after 48 hrs by quantitative RT-PCR method; type: functional, cell-based; conditions: HG23, 48 h
[6] = tested on: HeLa; experiment: Cytotoxicity against human HeLa cells assessed as cell viability after 72 hrs by MTT assay; type: functional
[7] = Protein binding in mouse serum at 25 to 100 uM after 4 hrs by LC-MS method; type: ADME, cell-free; conditions: read-out: PB (converted)
[8] = Selectivity index, ratio of CC50 for human HeLa cells to EC50 for norovirus
[9] = Metabolic stability in human serum assessed as amount of parent compound remaining at 25 to 100 uM at 37 degC after 1 hr by LC-MS analysis; type: ADME, cell-free; conditions: read-out: Stability
[10] = Metabolic stability in mouse serum assessed as amount of parent compound remaining at 25 to 100 uM at 37 degC after 1 hr by LC-MS analysis; type: ADME, cell-free; conditions: read-out: Stability
[11] = tested on: Serum; experiment: Prodrug activation in human serum assessed as 3-chlorobenzyl (S)-3-cyclohexyl-1-oxo-1-((S)-1-oxo-3-((S)-2-oxopyrrolidin-3-yl)propan-2-ylamino)propan-2-ylcarbamate formation by measuring parent compound half life at 25 to 100 uM by LC-MS method; type: ADME, cell-free
[12] = Prodrug activation in human HG23 cells assessed as 3-chlorobenzyl (S)-3-cyclohexyl-1-oxo-1-((S)-1-oxo-3-((S)-2-oxopyrrolidin-3-yl)propan-2-ylamino)propan-2-ylcarbamate formation by LC-MS method; type: ADME, cell-based

Row | SMILES | pIC50 [3] | pEC50 [5] | further results
1 | CC(C)C[C@H](NC(=O)OCc1ccccc1)C(=O)N[C@@H](C[C@@H]1CCNC1=O)C(OC(=O)c1ccccc1)S(=O)(=O)O (some centres undefined) | 5.14 | 6.10 | 
2 | CC(C)C[C@H](NC(=O)OCc1ccccc1)C(=O)N[C@@H](C[C@@H]1CCNC1=O)C(O)S(=O)(=O)O (some centres undefined) | 6.10 | 6.52 | fraction unbound at 4 h, up to 100 µM [1]: 0.35; remaining at 1 h, up to 100 µM [2]: 92%; remaining at 1 h, up to 100 µM [9]: 2%; remaining at 1 h, up to 100 µM [4]: 82%; remaining at 1 h, up to 100 µM [10]: 18%; CC50 [6]: > 200000 nM; fraction unbound at 4 h, up to 100 µM [7]: 0.29; selectivity ratio [8]: > 667
3 | CCCCC(=O)OC([C@H](C[C@@H]1CCNC1=O)NC(=O)[C@H](CC(C)C)NC(=O)OCc1ccccc1)S(=O)(=O)O (some centres undefined) | 5.46 | 5.85 | 
4 | COC(=O)CNC(=O)OC([C@H](C[C@@H]1CCNC1=O)NC(=O)[C@H](CC(C)C)NC(=O)OCc1ccccc1)S(=O)(=O)O (some centres undefined) | 5.51 | 6.40 | 
5 | COC(=O)C(C)NC(=O)OC([C@H](C[C@@H]1CCNC1=O)NC(=O)[C@H](CC1CCCCC1)NC(=O)OCc1cccc(Cl)c1)S(=O)(=O)O (some centres undefined) | 6.10 | 7.60 | 
6 | CCC(=O)OC([C@H](C[C@@H]1CCNC1=O)NC(=O)[C@H](CC(C)C)NC(=O)OCc1ccccc1)S(=O)(=O)O (some centres undefined) | 5.12 | 6.15 | 
7 | CC(=O)CC(c1ccccc1)c1c(O)c2ccccc2oc1=O (centres undefined) [WARFARIN] |  |  | fraction unbound at 4 h, up to 100 µM [1]: 0.01; remaining at 1 h, up to 100 µM [2]: 95%; remaining at 1 h, up to 100 µM [4]: 99.6%; fraction unbound at 4 h, up to 100 µM [7]: 0.04
8 | CC(=O)OC([C@H](C[C@@H]1CCNC1=O)NC(=O)[C@H](CC1CCCCC1)NC(=O)OCc1cccc(Cl)c1)S(=O)(=O)[O-].[Na+] (some centres undefined) | 7.10 | 7.52 | remaining at 1 h, up to 100 µM [2]: 17%; t1/2 [11]: 25 min; remaining at 1 h, up to 100 µM [9]: 56%; remaining at 1 h, up to 100 µM [4]: 14%; remaining at 1 h, up to 100 µM [10]: 0%; CC50 [6]: > 200000 nM; selectivity ratio [8]: > 6670; Drug metabolism [12]: Metabolite_Detected
9 | CC(=O)OC([C@H](C[C@@H]1CCNC1=O)NC(=O)[C@H](CC1CCCCC1)NC(=O)OCc1ccccc1)S(=O)(=O)O (some centres undefined) | 5.12 | 6.70 | 
10 | COC(=O)C(NC(=O)OC([C@H](C[C@@H]1CCNC1=O)NC(=O)[C@H](CC(C)C)NC(=O)OCc1ccccc1)S(=O)(=O)O)C(C)C (some centres undefined) | 5.60 | 6.40 | 
11 | CC(C)C(=O)OC([C@H](C[C@@H]1CCNC1=O)NC(=O)[C@H](CC1CCCCC1)NC(=O)OCc1cccc(Cl)c1)S(=O)(=O)O (some centres undefined) | 6.52 | 7.52 | 
12 | COc1ccc(CCN(C)CCCC(C#N)(c2ccc(OC)c(OC)c2)C(C)C)cc1OC (centres undefined) |  |  | remaining at 1 h, up to 100 µM [2]: 41%; remaining at 1 h, up to 100 µM [4]: 30%
13 | COC(=O)C(C)NC(=O)OC([C@H](C[C@@H]1CCNC1=O)NC(=O)[C@H](CC1CCCCC1)NC(=O)OCc1ccccc1)S(=O)(=O)O (some centres undefined) | 4.99 | 6.70 | 
14 | CC(C)C[C@H](NC(=O)OCc1ccccc1)C(=O)N[C@@H](C[C@@H]1CCNC1=O)C(OC(=O)C(C)C)S(=O)(=O)O (some centres undefined) | 5.46 | 6.52 | 
15 | O=C(N[C@@H](CC1CCCCC1)C(=O)N[C@@H](C[C@@H]1CCNC1=O)C(O)S(=O)(=O)O)OCc1cccc(Cl)c1 (some centres undefined) | 7.00 | 7.70 | fraction unbound at 4 h, up to 100 µM [1]: 0.04; remaining at 1 h, up to 100 µM [2]: 54%; remaining at 1 h, up to 100 µM [9]: 0%; remaining at 1 h, up to 100 µM [4]: 35%; remaining at 1 h, up to 100 µM [10]: 0%; CC50 [6]: 49600 nM; fraction unbound at 4 h, up to 100 µM [7]: 0.03; selectivity ratio [8]: 2480
16 | CC(=O)OC([C@H](C[C@@H]1CCNC1=O)NC(=O)[C@H](CC(C)C)NC(=O)OCc1ccccc1)S(=O)(=O)O (some centres undefined) | 4.98 | 6.22 | 
17 | COC(=O)C(NC(=O)OC([C@H](C[C@@H]1CCNC1=O)NC(=O)[C@H](CC1CCCCC1)NC(=O)OCc1cccc(Cl)c1)S(=O)(=O)O)C(C)C (some centres undefined) | 6.30 | 7.40 | 
18 | CCCCCCCC(=O)OC([C@H](C[C@@H]1CCNC1=O)NC(=O)[C@H](CC(C)C)NC(=O)OCc1ccccc1)S(=O)(=O)O (some centres undefined) | 5.52 | 6.30 | 

More lines, in order of rising pIC50 [3], values ahead:

Row | pIC50 [3] | pEC50 [5] | SMILES | further results
19 | 5.43 | 5.89 | CCCC(=O)OC([C@H](C[C@@H]1CCNC1=O)NC(=O)[C@H](CC(C)C)NC(=O)OCc1ccccc1)S(=O)(=O)O (some centres undefined) | 
20 | 5.55 | 6.52 | CCCCCC(=O)OC([C@H](C[C@@H]1CCNC1=O)NC(=O)[C@H](CC(C)C)NC(=O)OCc1ccccc1)S(=O)(=O)O (some centres undefined) | 
21 | 5.74 | 6.52 | COC(=O)C(C)NC(=O)OC([C@H](C[C@@H]1CCNC1=O)NC(=O)[C@H](CC(C)C)NC(=O)OCc1ccccc1)S(=O)(=O)O (some centres undefined) | 
22 | 6.05 | 7.52 | CCCCCCCC(=O)OC([C@H](C[C@@H]1CCNC1=O)NC(=O)[C@H](CC1CCCCC1)NC(=O)OCc1cccc(Cl)c1)S(=O)(=O)O (some centres undefined) | 
23 | 6.10 | 7.60 | CCCCCCOC(=O)OC([C@H](C[C@@H]1CCNC1=O)NC(=O)[C@H](CC1CCCCC1)NC(=O)OCc1cccc(Cl)c1)S(=O)(=O)O (some centres undefined) | 
24 | 6.40 | 7.70 | O=C(N[C@@H](CC1CCCCC1)C(=O)N[C@@H](C[C@@H]1CCNC1=O)C(OC(=O)C1CCCCC1)S(=O)(=O)O)OCc1cccc(Cl)c1 (some centres undefined) | 
25 | 7.00 | 7.70 | O=C[C@H](C[C@@H]1CCNC1=O)NC(=O)[C@H](CC1CCCCC1)NC(=O)OCc1cccc(Cl)c1 | fraction unbound at 4 h, up to 100 µM [1]: 0.02; remaining at 1 h, up to 100 µM [2]: 63%; remaining at 1 h, up to 100 µM [4]: 40%; CC50 [6]: 56100 nM; fraction unbound at 4 h, up to 100 µM [7]: 0.02; selectivity ratio [8]: 2800
26 | 7.00 | 7.60 | CCC(=O)OC([C@H](C[C@@H]1CCNC1=O)NC(=O)[C@H](CC1CCCCC1)NC(=O)OCc1cccc(Cl)c1)S(=O)(=O)[O-].[Na+] (some centres undefined) | remaining at 1 h, up to 100 µM [2]: 11%; t1/2 [11]: 25 min; remaining at 1 h, up to 100 µM [9]: 52%; remaining at 1 h, up to 100 µM [4]: 17%; remaining at 1 h, up to 100 µM [10]: 0%; CC50 [6]: 112000 nM; selectivity ratio [8]: 4480
27 | 7.00 | 7.82 | CCCCCC(=O)OC([C@H](C[C@@H]1CCNC1=O)NC(=O)[C@H](CC1CCCCC1)NC(=O)OCc1cccc(Cl)c1)S(=O)(=O)O (some centres undefined) | remaining at 1 h, up to 100 µM [2]: 76%; remaining at 1 h, up to 100 µM [9]: 103%; remaining at 1 h, up to 100 µM [4]: 38%; remaining at 1 h, up to 100 µM [10]: 60%; CC50 [6]: 82000 nM; selectivity ratio [8]: 5470
